Assay outcomes deposited in PubChem by several laboratories.
NPY Y2 blocker: blocks the human neuropeptide Y Y2 receptor; P49146; NPY-Y2 expressing cells, antagonist mode; inhibition, % at 2.7 µM; 140,000 compounds, 0.99% hits; AID 793
NPY Y1 blocker: blocks the human neuropeptide Y Y1 receptor; P25929; inhibition, % at 3.6 µM; AID 1040; HEK293-CNG Y1 cells, membrane potential fluorescence; NPY at EC95, then isoproterenol; 200,000 compounds, 1% hits;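 active means inhibition above the campaign mean inhibition of all tested compounds plus 3 SD, cut at about 20% in these data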
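Benchmarks – high control isoproterenol alone, low control NPY with isoproterenol · Material – HEK293 Y1/CNG channel cell line · Times – dye 3 h, compound 60 min room temperature, stimulation 45 min · Probe or stimulus – NPY (25 nM), isoproterenol (1 µM), Ro 20-1724 (25 µM) · Evaluation – % inhibition of NPY effect · Signal – fluorescence, membrane potential probe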
NPY-Y2 PAM-ag: human NPY-Y2 potentiation or agonism, primary screen; P49146; cells expressing NPY-Y2, potentiator/agonist read-out; activation, % at 3.6 µM; 220,000 compounds, 0.45% hits; AID 1359; in the data active means activation above about 27%;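 further: cells stimulated with NPY near EC25 plus isoproterenol at EC100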
EP2 mod: EP2 receptor (human) modulation. P43116. EP2-expressing cells, cAMP HTRF FRET, PGE2 co-stimulation. induction, % at 25 µM. 260,000 compounds, 0.83% hits. AID 940;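 active means compounds whose cAMP rise, as percent of the full-agonist control response, exceeds 60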;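 further: rat C6 glioma line stably carrying human EP2 under a CMV promoter; the protocol text gives 20 µM as final concentration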
Target sequence (P43116 whole entry, looked up): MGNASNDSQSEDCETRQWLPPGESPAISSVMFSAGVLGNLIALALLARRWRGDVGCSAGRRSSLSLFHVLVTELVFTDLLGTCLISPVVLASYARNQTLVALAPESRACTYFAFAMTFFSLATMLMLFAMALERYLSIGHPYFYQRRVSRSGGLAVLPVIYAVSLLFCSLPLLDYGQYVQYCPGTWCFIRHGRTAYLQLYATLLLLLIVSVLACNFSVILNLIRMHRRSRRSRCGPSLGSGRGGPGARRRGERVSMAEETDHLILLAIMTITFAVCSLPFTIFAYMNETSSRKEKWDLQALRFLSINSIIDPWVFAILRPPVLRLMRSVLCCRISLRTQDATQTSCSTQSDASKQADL
NPY1 pot ag: potentiators or agonists of human neuropeptide Y receptor Y1 | P25929 | NPY-Y1 expressing cells, potentiator/agonist activation | activation, % at 3.6 µM | 220,000 compounds, 0.37% hits | AID 1304; in the data active means activation above about 33%, passing the limit was not always enough;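 further: cells stimulated with NPY at EC10 then isoproterenol at EC100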
EP2 antag: blocks the human prostaglandin E2 receptor EP2 | P43116 | C6 glioma cells expressing human EP2, cAMP TR-FRET; cells stimulated with saturating PGE2 | inhibition, % at 25 µM | 260,000 compounds, 0.52% hits;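 active means percent inhibition above 40 after rounding to a whole number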;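 further: rat C6 glioma host cells with rolipram phosphodiesterase inhibitor present; the protocol text gives 20 µM as final concentration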
NPY1 antag conf: confirmation of human neuropeptide Y receptor Y1 antagonists. shares compounds with NPY Y1 blocker. HEK293-CNG NPY-Y1, membrane potential fluorescence, cAMP; NPY challenge against isoproterenol-raised cAMP. inhibition, % at 3.6 µM. 1,200 compounds, 21% hits; in the data active means inhibition above about 20%
NPY2 antag ctr: human NPY-Y2 antagonism in NPY-Y1 counter-screen | shares compounds with NPY Y1 blocker | inhibition, % at 3.6 µM | HEK293 NPY-Y2 CNG membrane potential fluorescence; cells given NPY, then isoproterenol | 1,200 compounds, 28% hits
Numbers stand for hits. Sampled rows, rich in hits. Any-hit rate of the full collection: about 2.8%. Unless noted, no stated cut-off is given here; in the data, active means inhibition above about 17%; inactive means the rest.

`O=C(NCCN1CCOCC1)c1cc(-c2ccco2)on1` gave NPY Y2 blocker inactive, NPY Y1 blocker 21, NPY-Y2 PAM-ag inactive, EP2 mod inactive, NPY1 pot ag inactive, NPY1 antag conf inactive and NPY2 antag ctr inactive.
Screening COc1ccc(C2=NOC(C(=O)NCc3ccccc3)C2)cc1 (stereo not drawn) returned NPY Y2 blocker inactive, NPY Y1 blocker 29, NPY-Y2 PAM-ag inactive, EP2 mod inactive, NPY1 pot ag inactive, NPY1 antag conf inactive and NPY2 antag ctr 19.
For c1ccc(CN(Cc2ccco2)C(c2ccncc2)c2nnnn2C2CCCC2)cc1 (stereo not drawn) the results were NPY Y2 blocker inactive, NPY Y1 blocker 26, NPY-Y2 PAM-ag inactive, EP2 mod inactive, NPY1 pot ag inactive, EP2 antag inactive, NPY1 antag conf inactive and NPY2 antag ctr inactive.
Screening CC#CCN(CC#CC)S(=O)(=O)c1ccc(-n2cnnn2)c(OC)c1 returned NPY Y2 blocker inactive, NPY Y1 blocker 21, NPY-Y2 PAM-ag inactive, EP2 mod inactive, NPY1 pot ag inactive, EP2 antag inactive, NPY1 antag conf inactive and NPY2 antag ctr inactive.
Screening O=C(O)CCC(=O)Nc1ccccc1N1CCOCC1 returned NPY Y2 blocker inactive, NPY Y1 blocker inactive, NPY-Y2 PAM-ag inactive, EP2 mod inactive, NPY1 pot ag inactive and EP2 antag inactive.
CC(Sc1cccc2cccc(C(=O)O)c12)C(=O)O (stereo not drawn) was read as NPY Y2 blocker inactive, NPY Y1 blocker inactive, NPY-Y2 PAM-ag inactive, EP2 mod inactive, NPY1 pot ag inactive and EP2 antag inactive.
O=C(Cn1ccc(C(F)(F)F)n1)N=Nc1c(O)[nH]c2ccccc12 was read as NPY Y1 blocker 38, NPY-Y2 PAM-ag inactive, EP2 mod inactive, NPY1 pot ag inactive, EP2 antag inactive, NPY1 antag conf 36 and NPY2 antag ctr 40.
For CC(C)C12CN3CC(C(C)C)(CN(C1)C3c1ccc(F)cc1)C2O (stereo not drawn) the results were EP2 mod inactive and EP2 antag inactive.
`CS(=O)(=O)N(CC(=O)N1CCCCC1)c1ccc(F)c(Cl)c1` gave EP2 mod inactive and EP2 antag inactive.
Screening CC(C)(C)n1nnnc1C(c1ccc(C(F)(F)F)cc1)N(Cc1ccccc1)Cc1ccco1 (stereo not drawn) returned NPY Y2 blocker inactive, NPY Y1 blocker 47, NPY-Y2 PAM-ag inactive, EP2 mod inactive, NPY1 pot ag inactive, NPY1 antag conf 29 and NPY2 antag ctr inactive.
Screening O=[N+]([O-])c1cc2c(c(CSc3ncccn3)c1)OCOC2 returned NPY Y1 blocker 24, NPY-Y2 PAM-ag inactive, EP2 mod inactive, NPY1 pot ag inactive, EP2 antag inactive, NPY1 antag conf inactive and NPY2 antag ctr inactive.
Screening Cc1ccc(Cl)cc1N1CCN(C(c2ccc(C#N)cc2)c2nnnn2C2CCCC2)CC1 (stereo not drawn) returned NPY Y2 blocker inactive, NPY Y1 blocker 27, NPY-Y2 PAM-ag inactive, EP2 mod inactive, NPY1 pot ag inactive, EP2 antag inactive, NPY1 antag conf inactive and NPY2 antag ctr inactive.
Screening COc1cc(Cn2c(-c3nonc3N)nc3ccccc32)ccc1C returned NPY Y2 blocker inactive, NPY Y1 blocker 30, NPY-Y2 PAM-ag inactive, EP2 mod inactive, NPY1 pot ag inactive, EP2 antag inactive, NPY1 antag conf inactive and NPY2 antag ctr 24.
Screening Cc1ccnc(-n2cccc2CN2CCc3c(nc(N4CCCC(C)C4)[nH]c3=O)C2)c1 (stereo not drawn) returned EP2 mod inactive.
`CNCC(C)COc1ccccc1OCc1ccccc1` (stereo not drawn) gave NPY Y2 blocker inactive, NPY Y1 blocker 22, NPY-Y2 PAM-ag inactive, EP2 mod inactive, NPY1 pot ag inactive, EP2 antag inactive, NPY1 antag conf inactive and NPY2 antag ctr inactive.
`CCC(c1nnnn1C1CCCCC1)N(CCc1cccc(C)c1)Cc1cc2cccc(C)c2[nH]c1=O` (stereo not drawn) gave EP2 mod inactive and EP2 antag inactive.
`CCOC(=O)n1c(=O)n(Cc2ccc(F)cc2)c2ccccc21` gave NPY Y1 blocker inactive, NPY-Y2 PAM-ag inactive, EP2 mod inactive, NPY1 pot ag inactive and EP2 antag inactive.
CCOC(=O)COc1ccc2c(=O)c(-c3ccccc3OC)coc2c1 was read as NPY Y1 blocker inactive, NPY-Y2 PAM-ag inactive, EP2 mod inactive, NPY1 pot ag inactive and EP2 antag inactive.
For C/C(N[O-])=C(\C)[N+]([O-])=[Co].C/C(N[O-])=C(\C)[N+]([O-])=[Co].CC(=N\[O-])/C(C)=N/[O-].CC(=N\[O-])/C(C)=N/[O-].[CH3-].[CH3-] the results were EP2 mod inactive and EP2 antag inactive.
O=C(c1cccc(C(F)(F)F)c1)C1CCCN(Cc2cccc(OCCO)c2)C1 (stereo not drawn) was read as NPY Y1 blocker inactive, NPY-Y2 PAM-ag inactive, EP2 mod inactive, NPY1 pot ag inactive and EP2 antag inactive.
`Cc1ccc(S(=O)(=O)N(CC(=O)NCCC2=CCCCC2)Cc2ccccc2)cc1` gave NPY Y2 blocker inactive, NPY Y1 blocker 21, NPY-Y2 PAM-ag inactive, EP2 mod inactive, NPY1 pot ag inactive, EP2 antag inactive, NPY1 antag conf inactive and NPY2 antag ctr inactive.
`OC(COc1ccc(CNCCc2ccc(C(F)(F)F)cc2)cc1)CN1CCCCC1` (stereo not drawn) gave NPY Y1 blocker 25, NPY-Y2 PAM-ag inactive, EP2 mod inactive, NPY1 pot ag inactive, EP2 antag inactive, NPY1 antag conf inactive and NPY2 antag ctr 18.
For O=C(CN1CCN(C2CCCCC2)CC1)Nc1ccccc1-c1ccccc1 the results were NPY Y2 blocker inactive, NPY Y1 blocker 21, NPY-Y2 PAM-ag inactive, EP2 mod inactive, NPY1 pot ag inactive, NPY1 antag conf inactive and NPY2 antag ctr inactive.
`CC(C)Oc1ccc(C(=O)Nc2cccc3cccnc23)cc1` gave NPY Y1 blocker 22, NPY-Y2 PAM-ag inactive, EP2 mod inactive, NPY1 pot ag inactive, EP2 antag inactive, NPY1 antag conf inactive and NPY2 antag ctr 24.
`Clc1ccc(-c2nnc3c4ccccc4nc(N4CCOCC4)n23)cc1Cl` gave NPY Y2 blocker inactive, NPY Y1 blocker 21, NPY-Y2 PAM-ag inactive, EP2 mod inactive, NPY1 pot ag inactive, NPY1 antag conf inactive and NPY2 antag ctr inactive.
`O=C(NC1CCCCC1)C(c1cccs1)N(Cc1cccs1)C(=O)c1ccco1` (stereo not drawn) gave NPY Y2 blocker inactive, NPY Y1 blocker 47, NPY-Y2 PAM-ag inactive, EP2 mod inactive, NPY1 pot ag inactive, EP2 antag inactive, NPY1 antag conf inactive and NPY2 antag ctr inactive.
